Bioassay records as filed in PubChem BioAssay.
CHO-K1 Ca antag: counter-screen for M1 antagonists: effect in parental CHO-K1 cells; ATP-induced calcium, Fluo-8 fluorescence; inhibition, % at 3 µM; actives 0.6% (n = 360,000); AID 602250;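 active means inhibition above a per-plate cutoff, the plate's mean sample inhibition plus 3 SD, cut at about 24% in these data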
M1 ag parental: counter-screen for M1 agonists: effect in parental CHO-K1 cells; Fluo-8 calcium fluorescence; scaled to maximal ATP response, vehicle zero; activation, % at 3 µM; actives 0.48% (n = 360,000); AID 602248, 2012; in the data active means activation above about 15%;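 further: untransfected CHO-K1 host cells lacking M1 receptor as counterscreen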
CHO-K1 Ca PAM: nonselective calcium activators in parental CHO-K1 cells, primary screen, counter-screen for M1 PAM project, cell-based, Fluo-8 calcium fluorescence, full deck, 1536-well | ATP EC20; 0% at ATP EC20, 100% at ATP max | activation, % at 3 µM | actives 0.02% (n = 360,000) | AID 602247, 2012;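 active means activation above the run cutoff, the mean activation of all test compounds plus 3 SD, cut at about 40% in these data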;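 further: peak over basal fluorescence ratio in a 140 s read after ATP addition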
CHO parental Ca: ATP-evoked calcium signal inhibitors, parental CHO, primary screen, counter-screen for OX1R antagonist project, cell-based, fluorescence, Fluo-8 calcium dye; parental CHO-K1, ATP-induced calcium, Fluo-8 fluorescence; inhibition, % at 5.6 µM; actives 0.63% (n = 330,000); AID 463079, 2010;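 active means inhibition above that plate's mean sample inhibition plus 3 SD, cut at about 26% in these data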
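Material: Parental CHO cells | Reagent: ATP | Compound dosing: Single nominal dose of 5.6 µM per compound | Detection: Intracellular calcium via Fluo-8 no-wash fluorescent dye | Read-out: % inhibition of ATP-induced calcium mobilization | Benchmarks: Low control ATP plus DMSO, high control DMSO only | Replicates: Singlicate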
OX1R antag-1: antagonists of human orexin 1 receptor (OX1R) | OX1R-expressing cells, FRET antagonist read-out | inhibition, % at 6.6 µM | actives 1.8% (n = 330,000) | AID 485270, 2010; in the data active means inhibition mostly above about 38%, no sharp cut-off; inactive means mostly below about 40%
Target sequence (O43613 whole entry, looked up): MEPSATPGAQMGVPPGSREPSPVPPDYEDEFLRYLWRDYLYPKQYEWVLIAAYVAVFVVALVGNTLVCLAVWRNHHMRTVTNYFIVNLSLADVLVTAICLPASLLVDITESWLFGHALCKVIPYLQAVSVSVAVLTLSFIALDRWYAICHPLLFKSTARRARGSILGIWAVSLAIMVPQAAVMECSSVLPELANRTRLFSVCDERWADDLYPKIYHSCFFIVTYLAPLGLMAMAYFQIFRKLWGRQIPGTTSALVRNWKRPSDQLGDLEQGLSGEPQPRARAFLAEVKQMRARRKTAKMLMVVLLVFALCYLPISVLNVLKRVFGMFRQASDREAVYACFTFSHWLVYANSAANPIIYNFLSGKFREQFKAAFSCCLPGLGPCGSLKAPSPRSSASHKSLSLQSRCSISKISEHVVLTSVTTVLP
OX1R antag-2: OX1R (HCRTR1) antagonists, primary screen, fluorescence, CHO/OX1R cells, Fluo-8 calcium, orexin A; Orexin/Hypocretin receptor type 1 (Homo sapiens), O43613; Fluo-8 calcium fluorescence; inhibition, % at 5 µM; actives 0.43% (n = 330,000); AID 434989, 2010;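 active means inhibition above its plate's threshold, mean inhibition of all tested compounds on the plate plus 3 SD, cut at about 37% in these data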
OX1R Ca confirm: OX1R (HCRTR1) antagonists, confirmation, fluorescence, CHO/OX1R cells, Fluo-8 calcium, orexin A. orexin A calcium Fluo-8 fluorescence. shares compounds with OX1R antag-2. actives 38% (n = 1,100). AID 492963, 2010. inhibition, % at 5 µM; in the data active means inhibition above about 29%
CHO Ca triplic: ATP-evoked calcium inhibition in parental CHO, counter-screen for OX1R antagonist project, cell-based, fluorescence, CHO-K1, triplicate; inhibition, % at 5.6 µM; actives 9.3% (n = 1,100); ATP-induced calcium, Fluo-8 fluorescence; shares compounds with OX1R antag-2; AID 492965, 2010;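 active means inhibition above a per-plate limit, the mean inhibition of that plate's test compounds plus 3 SD, cut at about 25% in these data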
OX1R HTRF confirm: OX1R (HCRTR1) antagonists, confirmation, cell-based, HTRF; shares compounds with OX1R antag-1; actives 49% (n = 1,800); inhibition, % at 6.6 µM; OX1R-expressing cells, HTRF antagonist assay; in the data active means inhibition above about 55%;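 further: CHO cells expressing OX1R stimulated with orexin A at about EC80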
CHO-K1 HTRF cnt: signal inhibition in parental CHO-K1 cells, counter-screen for OX1R antagonist project, cell-based, HTRF; shares compounds with OX1R antag-1; HTRF counterscreen; inhibition, % at 6.6 µM; actives 48% (n = 1,800); AID 493232, 2011; in the data active means inhibition above about 17%
Each line names hits and unclear results; the compound was inactive in the other large screens (follow-up assays come after a bar, where shown). A selection: hits, their analogues and other compounds. The true share with any hit is near 2.9%.

O=C(COC(=O)c1ccc(F)cc1F)c1ccc[nH]1	none (no result: CHO parental Ca, OX1R antag-1, OX1R antag-2)
C[C@@H]1C(NC(=O)c2ccccc2)CC2CC1C2(C)C (stereo partly drawn)	none
COc1cccc(-c2nn(-c3ccccc3)cc2CNC(C)Cn2cncn2)c1 (stereo not drawn)	none
CC(=O)Nc1ccc(S(=O)(=O)N(Cc2ccccc2)c2ccccc2F)cc1	OX1R antag-1 63.1 | OX1R Ca confirm 33.8 | CHO Ca triplic inactive | OX1R HTRF confirm 56.1 | CHO-K1 HTRF cnt inactive
Cn1c2ccc(Cl)cc2c2nc3ccccc3nc21	OX1R antag-1 91 | OX1R Ca confirm 40 | CHO Ca triplic inactive | OX1R HTRF confirm 92 | CHO-K1 HTRF cnt inactive
COc1ccc(CN(CC(O)COCc2ccccc2)S(=O)(=O)c2ccccc2Br)cc1OC (stereo not drawn)	OX1R antag-1 46.2, OX1R antag-2 54.6 | OX1R Ca confirm inactive | CHO Ca triplic inactive | OX1R HTRF confirm 68.1 | CHO-K1 HTRF cnt inactive
N#Cc1cc(C(=O)c2cc(Br)ccc2O)cn(Cc2ccccc2)c1=O	none | OX1R Ca confirm inactive | CHO Ca triplic inactive
CCCCCn1c2c(c(=N)c3ccccc31)CCC2	none
Cc1ccc(-c2nc3ccccc3[nH]2)cc1NC(=O)c1sc2cc(Cl)ccc2c1Cl	OX1R antag-1 77.0, OX1R antag-2 44.3 | OX1R Ca confirm 47.1 | CHO Ca triplic inactive | OX1R HTRF confirm 65.6 | CHO-K1 HTRF cnt inactive
COC(=O)C1=C(NC(=O)C2CCCCC2)CCS1	none (no result: CHO parental Ca, OX1R antag-1, OX1R antag-2)
Cc1ccc(S(=O)(=O)N2[C@@H](c3ccccc3)C(C(=O)O)=CC[C@H]2c2ccc(Cl)cc2)cc1	OX1R antag-1 78 | OX1R HTRF confirm inactive | CHO-K1 HTRF cnt inactive
CC(=O)c1ccc(N2CCN(C(=O)C3CCCN(c4ncnc5c4nc4n5CCCCC4)C3)CC2)cc1 (stereo not drawn)	none
COC(=O)c1ccccc1NC(=O)CC(=O)Nc1ccccc1C(=O)OC	OX1R antag-1 79 | OX1R Ca confirm 56 | CHO Ca triplic inactive | OX1R HTRF confirm 84 | CHO-K1 HTRF cnt inactive
Cc1ccccc1N(CC(=O)NC1CCCC1)C(=O)c1oc(C(C)(C)C)cc1C	OX1R antag-1 93.4 | OX1R Ca confirm 57.5 | CHO Ca triplic inactive | OX1R HTRF confirm 85.8 | CHO-K1 HTRF cnt inactive
O=C(NN1C(=O)/C(=C/c2ccc(O)cc2)SC1=S)c1ccccc1O	none | OX1R Ca confirm inactive | CHO Ca triplic inactive
CCOc1ccc(N2CC(C(=O)NNC(=O)c3ccc(F)cc3)CC2=O)cc1 (stereo not drawn)	none
CC(C)(C)N1[C@@H](CC(=O)O)c2cc(C(F)(F)F)ccc2S1(=O)=O	none
COc1cc2c(cc1OC)CN(C(=O)c1cc(COc3ccccc3SC)on1)CC2	none (no result: CHO parental Ca, OX1R antag-1, OX1R antag-2)
Cn1c(CNC(=O)c2ccc(F)cc2)cc2ccccc21	none
CCN(c1ccccc1)S(=O)(=O)c1ccc(Cl)c(NC(=O)CNC(C)c2ccccc2)c1 (stereo not drawn)	OX1R antag-1 28.1, OX1R antag-2 50.1 | OX1R Ca confirm inactive | CHO Ca triplic 37.4 | OX1R HTRF confirm inactive | CHO-K1 HTRF cnt inactive
C=CCN1C(=O)/C(=C/c2ccc(O)c(OC)c2)S/C1=N/c1nccs1	CHO-K1 Ca antag 24, M1 ag parental 17, OX1R antag-1 89 | OX1R Ca confirm 36 | CHO Ca triplic inactive | OX1R HTRF confirm 66 | CHO-K1 HTRF cnt inactive
CCc1ccc(NC(=O)c2ccc(F)c(S(=O)(=O)NCC3COc4ccccc4O3)c2)cc1 (stereo not drawn)	OX1R antag-1 55.7 | OX1R Ca confirm inactive | CHO Ca triplic 30.0 | OX1R HTRF confirm inactive | CHO-K1 HTRF cnt inactive
CCN(Cc1ccccc1)C(=O)COC(=O)c1cnc(C)cn1	none
COC(=O)c1ccc(CNC(=O)COC(=O)c2cccs2)cc1	none
CC1CCN(S(=O)(=O)c2ccc(C(=O)N3CCN(c4ccccc4F)CC3)cc2)CC1	none
CCCN(CC(=O)Nc1ccccc1OC)C(=O)CSc1ccc(Br)cc1C	OX1R antag-1 58, OX1R antag-2 54 | OX1R Ca confirm inactive | CHO Ca triplic inactive | OX1R HTRF confirm 73 | CHO-K1 HTRF cnt inactive
Oc1ccc(N=Nc2ccc(Br)cc2)c(O)c1	none
COc1ccc(CN2C(=NC(=O)CCC3CCCC3)SC3CS(=O)(=O)CC32)cc1 (stereo not drawn)	none
COc1ccc(N(CC(=O)NCCc2cccc(C)c2)S(=O)(=O)c2c(C)noc2C)cc1	OX1R antag-1 103, OX1R antag-2 81 | OX1R Ca confirm 68 | CHO Ca triplic inactive | OX1R HTRF confirm 91 | CHO-K1 HTRF cnt inactive
COc1cc(C(=O)OCC(=O)N2c3ccccc3NC(=O)C2(C)C)ccc1OCC(C)C	OX1R antag-1 56.0 | OX1R Ca confirm inactive | CHO Ca triplic inactive | OX1R HTRF confirm 56.2 | CHO-K1 HTRF cnt inactive
C[C@@H]1CN([C@@H](C)CO)C(=O)c2cccc(NC(=O)C3CCCCC3)c2O[C@@H]1CN(C)C(=O)NC1CCCCC1	none
CCOc1ccccc1C(=O)Nc1ccc2nc3n(c(=O)c2c1)CCCCC3	OX1R antag-1 91.1, OX1R antag-2 94.1 | OX1R Ca confirm 79.1 | CHO Ca triplic inactive | OX1R HTRF confirm 92.9 | CHO-K1 HTRF cnt inactive
Nc1ccccc1SC1CC(=O)N(c2ccc3c(c2)OCCO3)C1=O (stereo not drawn)	none
Cc1ccc(NC(=O)Nc2nnc(-c3ccncc3)s2)cc1C	OX1R antag-1 40.7 | OX1R Ca confirm inactive | CHO Ca triplic inactive | OX1R HTRF confirm inactive | CHO-K1 HTRF cnt inactive
O=c1cc(-c2ccccc2)oc2cc(O)ccc12	none (no result: CHO parental Ca, OX1R antag-1, OX1R antag-2)
O=S(=O)(c1ccc2c(c1)C(O)c1ccccc1CC2)C(F)(F)F (stereo not drawn)	OX1R antag-1 33.8, OX1R antag-2 52.2 | OX1R Ca confirm inactive | CHO Ca triplic inactive | OX1R HTRF confirm inactive | CHO-K1 HTRF cnt inactive
